Reference: ChEMBL document CHEMBL3525900, “Pharmacokinetics, distribution, and metabolism of [14C]sunitinib in rats, monkeys, and humans” (Drug Metab Dispos, 2012)

Assays:
Conditions in all cases: in vivo
[1] = Drug excretion in feces of male cynomolgus monkey treated with [14C]sunitinib at 6 mg/kg, po administered as single dose by liquid scintillation counting; format: ADME, organism-based, Macaca fascicularis; parameters: dose 6 mg/kg, dosed compound name [14C]Sunitinib, route oral
In short: (§1)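 Cynomolgus monkeys given one oral gavage dose of [14C]sunitinib L-malate, 6 mg/kg (37 µCi/kg). Urine collected at 0-4, 4-8 and 8-24 h, feces at 0-8 and 8-24 h, then both daily to 14 days; samples stored at -80 °C. Duplicate urine aliquots counted by liquid scintillation; homogenized feces combusted before counting.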

[2] = Drug excretion in urine of male Sprague-Dawley rat treated with [14C]sunitinib at 15 mg/kg, po administered as single dose by liquid scintillation counting; format: ADME, organism-based; parameters: dose 15 mg/kg, dosed compound name [14C]Sunitinib, route oral
In short: (§2)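 Female and male rats given one oral gavage dose, 15 mg/kg free base equivalents (50 µCi/kg). Urine and feces collected on dry ice, protected from light, over 0-4, 4-8 and 8-24 h, then daily to 72 h. Urine aliquots counted by liquid scintillation; homogenized feces combusted in oxygen before counting. Counts 5 min, external quench correction.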

[3] = Drug excretion in urine of human treated with [14C]sunitinib at 50 mg, po administered as single dose by liquid scintillation counting
[4] = Drug excretion in urine of female Sprague-Dawley rat treated with [14C]sunitinib at 15 mg/kg, po administered as single dose by liquid scintillation counting; format: ADME, organism-based; parameters: dose 15 mg/kg, dosed compound name [14C]Sunitinib, route oral; in short: as §2
[5] = Drug excretion in urine of female cynomolgus monkey treated with [14C]sunitinib at 6 mg/kg, po administered as single dose by liquid scintillation counting; format: ADME, organism-based, Macaca fascicularis; parameters: dose 6 mg/kg, dosed compound name [14C]Sunitinib, route oral; in short: as §1
[6] = Drug excretion in urine of female Sprague-Dawley rat treated with [14C]sunitinib at 5 mg/kg, iv administered as single dose by liquid scintillation counting; format: ADME, organism-based; parameters: dose 5 mg/kg, dosed compound name [14C]Sunitinib, route intravenous
In short: (§3)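 Five female rats given a single tail-vein bolus of [14C]sunitinib L-malate, 5 mg/kg free base equivalents (50 µCi/kg). Urine and feces collected over 0-72 h into dry-ice cooled containers. Urine counted directly by liquid scintillation; feces homogenized and combusted in oxygen before counting. Expired air also monitored.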

[7] = Drug excretion in feces of female cynomolgus monkey treated with [14C]sunitinib at 6 mg/kg, po administered as single dose by liquid scintillation counting; format: ADME, organism-based, Macaca fascicularis; parameters: dose 6 mg/kg, dosed compound name [14C]Sunitinib, route oral; in short: as §1
[8] = Drug excretion in urine of male cynomolgus monkey treated with [14C]sunitinib at 6 mg/kg, po administered as single dose by liquid scintillation counting; format: ADME, organism-based, Macaca fascicularis; parameters: dose 6 mg/kg, dosed compound name [14C]Sunitinib, route oral; in short: as §1
[9] = Drug excretion in feces of human treated with [14C]sunitinib at 50 mg, po administered as single dose by liquid scintillation counting
[10] = Drug excretion in feces of female Sprague-Dawley rat treated with [14C]sunitinib at 15 mg/kg, po administered as single dose by liquid scintillation counting; format: ADME, organism-based; parameters: dose 15 mg/kg, dosed compound name [14C]Sunitinib, route oral; in short: as §2
[11] = Drug excretion in feces of female Sprague-Dawley rat treated with [14C]sunitinib at 5 mg/kg, iv administered as single dose by liquid scintillation counting; format: ADME, organism-based; parameters: dose 5 mg/kg, dosed compound name [14C]Sunitinib, route intravenous; in short: as §3

SMILES	Compound recovery [1] [%]	Compound recovery [2] [%]	Compound recovery [3]	Compound recovery [4] [%]	Compound recovery [5] [%]	Compound recovery [6] [%]	Compound recovery [7] [%]	Compound recovery [8] [%]	Compound recovery [9]	Compound recovery [10] [%]	Compound recovery [11] [%]
CC[N+]([O-])(CC)CCNC(=O)c1c(C)[nH]c(/C=C2\C(=O)Nc3ccc(F)cc32)c1C	3.2	0.3	metabolite_not_detected	1.5	0.2	0.7	2.6	< 0.1			
Cc1[nH]c(/C=C2\C(=O)Nc3ccc(F)cc32)c(C)c1C(=O)NCC(=O)O	6.3						6.2		metabolite_not_detected		
CCNCC(O)NC(=O)c1c(C)[nH]c(/C=C2\C(=O)Nc3ccc(F)cc32)c1C (centres undefined)	1						0.8		metabolite_not_detected		
Cc1[nH]c(/C=C2\C(=O)Nc3ccc(F)cc32)c(C)c1C(=O)NCCN	1						0.8		metabolite_not_detected	1.7	1.1
